Rows were chosen to be rich in hits. Some 2% of all compounds tested hit in one or more screens of this group.
PPC-1+TRAIL kill – compounds killing PPC-1 cancer cells with TRAIL present (potentiator screen, no TRAIL-free arm); PPC-1 cells + TRAIL, ATPLite viability luminescence; cell killing (% activity), % at 4 µM or 5 µM; 0.41% of 220,000 active; AID 1443;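 active means cell killing above 50% in the first pass at 4 µM, then a duplicate retest at 5 µM averaging 50% or more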;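 further: plate controls were cells with TRAIL plus DMSO for no effect and medium-only wells lacking cells for full effect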
TRAIL sens C8 – sensitizes caspase-8 expressing cells to TRAIL; NB7+C8 cells + TRAIL, ATPlite viability luminescence; inhibition (viability loss, TRAIL sensitization), % at 10 µM; 1% of 360,000 active;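 active means compounds causing at least 50% loss of cell viability in the single-dose screen, relative to plate controls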
FLuc inhib CS – Photinus pyralis luciferase inhibition counter-screen; 1.5% of 200,000 active; ATPLite firefly luciferase biochemical luminescence, 10 min; P08659; inhibition, % at 10 µM; AID 1006;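 active means inhibition above about 50% when tested at 10 µM, limit read from the data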
Target sequence (P08659 whole entry, looked up): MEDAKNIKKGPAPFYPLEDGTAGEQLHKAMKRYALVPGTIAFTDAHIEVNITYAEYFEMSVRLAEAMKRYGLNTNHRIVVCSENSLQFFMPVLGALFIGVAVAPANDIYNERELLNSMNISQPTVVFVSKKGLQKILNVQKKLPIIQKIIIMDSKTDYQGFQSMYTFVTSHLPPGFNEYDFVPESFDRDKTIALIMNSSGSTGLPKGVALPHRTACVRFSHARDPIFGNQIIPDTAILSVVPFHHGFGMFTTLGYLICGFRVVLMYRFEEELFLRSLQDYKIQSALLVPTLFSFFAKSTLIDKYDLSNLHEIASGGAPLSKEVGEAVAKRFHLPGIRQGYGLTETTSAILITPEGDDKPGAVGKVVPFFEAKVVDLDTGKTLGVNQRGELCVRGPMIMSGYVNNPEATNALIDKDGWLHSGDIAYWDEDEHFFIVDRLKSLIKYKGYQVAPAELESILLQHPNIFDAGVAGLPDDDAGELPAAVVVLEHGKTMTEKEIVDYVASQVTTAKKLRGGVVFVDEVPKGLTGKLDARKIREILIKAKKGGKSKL
FLuc stim CS – firefly luciferase counter-screen for stimulation assays; ATPlite luciferase biochemical, luminescence, 10 min; 0 = ATP-free wells, 1 = DMSO control; activation factor at 10 µM; 200,000 tested, under 10 active; AID 1027;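 active means luciferase activation factor, scaled between plate controls, of at least 2 with compound at 10 µM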
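test system = cell-free luciferase reagent | medium = PBS as buffer for the ATP substrate | dosing = test compounds dosed from 2 mM stocks in 100% DMSO | incubation = 10 min at ambient temperature | detection = luminescence measurement of luciferase light output | benchmarks = low control with PBS replacing ATP, high control enzyme plus ATP without compound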
HSP90 refold inh – blocks HSP90-mediated luciferase refolding in reticulocyte lysate. Rabbit reticulocyte lysate, luciferase refolding luminescence, 3 h. inhibition, % at 5.6 µM. 0.91% of 290,000 active;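 active means inhibition above the screen-wide mean plus 3 SD, computed separately per campaign, cut at about 16% in these data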;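 further: 0% = DMSO wells and 100% = 60 µM geldanamycin wells; inhibitors lower the luminescence because luciferase stays unfolded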
* = called active by the depositor; / = not tested or not shown; ! = repeats disagree.

SMILES	PPC-1+TRAIL kill	TRAIL sens C8	FLuc inhib CS	FLuc stim CS	HSP90 refold inh
COc1ccc(-c2cc(-c3cc(C)ccc3O)[nH]n2)cc1	4.1	43.8	6.3	0.9	-1.5
N/C(=N\OC(=O)/C=C/c1ccc(Br)cc1)c1ccccn1	45.7	34.6	5.5	0.9	10.2
Oc1c(N=Nc2ccc(F)cc2)ccc2ccccc12	/	52.6*	/	/	2.6
CCOc1ccc2nc(/N=C/c3c(C)[nH]n(-c4ccc(C)cc4)c3=O)sc2c1	35.4	37.2	65.4*	0.3	0.1
Cc1ccc(NC(=O)C2CCN(c3cnccn3)CC2)cc1	-2.6	-4.6	85.2*	0.1	-0.3
CC/C(=N\NC(=O)c1csc(C)c1C)c1cccs1	39.7	50.5*	80.6*	0.2	-1.7
O=C(Nc1ccc(N2CCOCC2)c(F)c1)c1cccs1	/	56.2*	/	/	3.4
COc1cccc2c1cc1c(=O)n(CC(=O)N3CCC(C)CC3)nc(C)n12	/	-2.6	/	/	-0.9
COC(=O)c1c(NC(=O)Cc2ccccc2)sc2c1CC(C)(C)NC2(C)C	/	-8.4	/	/	-0.7
O=C1NC(c2ccccc2)=N/C1=C/c1ccco1	29.7	23.7	72.8*	0.3	0.1
Cc1ccc(C(=O)Nc2ccc(F)cc2)o1	2.3	4.9	19.7	0.8	0.2
CC(C)(C)CC(=O)Nc1cccc(-c2cn3cccnc3n2)c1	21.6	24.7	61.1*	0.4	0.4
Cc1ccc(NC(=O)c2ccccc2)s1	11.3	53.0*	76.1*	0.2	2.4
O=C(Cc1ccc(F)cc1)OCC(=O)c1cc2ccccc2o1	13.2	-1.6	-5.4	1.1	16.2*
CC1=NN(c2ccc(C)c(C)c2)C(=O)/C1=C\C=C\c1ccc([N+](=O)[O-])o1	15.6	79.3*	-9.9	1.1	2.9
Nn1c(SCc2ccc([N+](=O)[O-])cc2)nc2ccccc2c1=O	/	-1.7	/	/	1.5
Cc1ccc(C2(C)NC(=O)N(CC(=O)c3ccc(Cl)s3)C2=O)cc1 (stereo unspecified)	12.8	10.9	-3.4	1	3.8
O=C(COc1cc(F)ccc1[N+](=O)[O-])Nc1cc(S(=O)(=O)N2CCCC2)ccc1Cl	/	52.1*	/	/	/
CCCCN(C)C(=O)c1ccc(Nc2nc(C(N)CCc3ccccc3)cs2)nc1 (stereo unspecified)	/	19.0	/	/	/
C=CCc1ccccc1OCC(=O)N/N=C/c1ccc(OC(C)=O)cc1OC(C)=O	22.8	50.2*	-4.4	1	-7.3
O=C(Nc1ccc(Cl)c(S(=O)(=O)N2CCOCC2)c1)C1CCCC1	/	5.9	/	/	/
CN(C)c1ccc(/C=C/c2ccc3c4ccccc4ccc3[n+]2-c2ccccc2)cc1	67.5*	63.2*	65.4*	0.3	3.1
COc1ccc(CNC(=O)COC(=O)CN2C(=O)C3CC=CCC3C2=O)cc1 (stereo unspecified)	/	-14.6	/	/	/
COc1ccc(OC)c(Nc2nc(N)nc(CCl)n2)c1	3.5	92.0*	/	/	2.0
Oc1c(Cl)cc(Cl)cc1C=Nc1cc(C(F)(F)F)ccc1N1CCc2ccccc2C1	37.4	53.3*	/	/	14.2
SMILES	PPC-1+TRAIL kill	TRAIL sens C8	FLuc inhib CS	FLuc stim CS	HSP90 refold inh
CC1(C)Oc2cc3oc(-c4cc(O)cc(O)c4)cc3cc2CC1O (stereo unspecified)	/	79.9*	/	/	/
COc1cc(Cl)c(NC2=CC(=O)C(=O)c3ccccc32)c(OC)c1	/	86.6*	/	/	/
CC1CN(C(C)C)C(C)CC1OC(=O)c1ccccc1 (stereo unspecified)	/	-0.3	/	/	-5.6
CCOc1cc(OCC)cc(C(=O)N2CCC[C@@H]2C(=O)N2CCC[C@H]2C(=O)NCc2ccncc2)c1	/	-12.6	/	/	/
Clc1ccc(-c2cc(-c3ccccc3)on2)cc1	/	17.9	/	/	/
N/C(=N\OC(=O)c1ccco1)c1ccccc1	0.7	-10.3	58.1*	0.4	2.0
COc1ccc(-c2nc3ccccn3c2C=O)cc1	34.1	41.3	61.4*	0.4	-0.7
CCC(=O)Nc1ccc(NC(=O)c2ccccc2)nc1	29.5	33.6	62.1*	0.4	11.1
Clc1ccc(-c2nc3ccncc3[nH]2)cc1	34.1	41.9	73.1*	0.3	3.7
N/C(=N\OC(=O)c1cccc2ccccc12)c1ccccn1	30.8	55.7*	/	/	14.8
CCn1cc(/C=C(\NC(=O)c2cc(OC)c(OC)c(OC)c2)C(=O)N2CCOCC2)c2ccccc21	/	0.4	/	/	/
CCN(CC)S(=O)(=O)c1cccc(C(=O)OCC(=O)c2ccc3c(c2)OCCO3)c1	13.6	-2.6	87.0*	0.1	4.2
CCC(=O)N1CCN(c2ccc(NC(=O)c3cc4ccccc4o3)cc2Cl)CC1	24.6	61.2*	-4.3	1	0.6
O=[N+]([O-])c1ccc(S(=O)(=O)Nc2ccc(-c3ccccc3)cc2)cc1	/	-4.5	/	/	/
O=C(NCc1ccccc1)c1cccc(COc2ccccc2Cl)c1	7.7	3.7	-6.4	1.1	16.7*
Cc1ccc(/C(N)=N/OC(=O)c2cccc(F)c2)cc1	27.8	85.0*	61.0*	0.4	-5.5
CCC(C)Sc1cc(-c2nc3ccc(C)cn3c2NCc2ccccc2)ccc1OC (stereo unspecified)	/	84.1*!	/	/	/
COC(=O)C1=CN(c2cccc(OCc3ccccc3)c2)C(N)=C(C#N)C1c1cccc(F)c1 (stereo unspecified)	/	6.6	/	/	/
CCc1cc(-c2nnn(CCC3COCCO3)c2CC)ccc1-c1cn(Cc2ccccc2)nn1 (stereo unspecified)	/	15.2	/	/	/
CN(C)CCCN(C(=O)c1ccc(S(=O)(=O)N2CCc3ccccc32)cc1)c1nc2ccc(F)cc2s1	/	0.0	/	/	-0.1
CC1(C)CC[C@]2(C(=O)n3ccnc3)CC[C@]3(C)[C@H](C(=O)C=C4[C@@]5(C)C=C(C#N)C(=O)C(C)(C)[C@@H]5CC[C@]43C)[C@@H]2C1	/	88.1*	/	/	/
COC(=O)c1ccc(COC(=O)c2ccc(C)c(S(=O)(=O)N3CCCCC3)c2)cc1	/	-0.1	/	/	/
C(C#CCCCCCCCCC[n+]1ccccc1)#CCCCCCCCCC[n+]1ccccc1	/	90.9*	/	/	-5.5
COc1cc([N+](=O)[O-])cc2sc(NC(C)=O)nc12	15.8	8.4	/	/	7.5
Cn1c(COc2ccccc2)nnc1SCC(=O)NCc1ccccc1	10.3	-4.3	-4.2	1	-2.4
SMILES	PPC-1+TRAIL kill	TRAIL sens C8	FLuc inhib CS	FLuc stim CS	HSP90 refold inh
CCOC(=O)C1=C(C)NC(=O)NC1c1ccsc1 (stereo unspecified)	-13.1	0.1	-3.5	1	-3.9
CN(C)c1ccc(C=Nc2ccccc2C(N)=O)cc1	79.9*	85.0*	89.4*	0.1	10.5
CSc1nnc(SCC(=O)N(C)c2c(N)n(Cc3ccccc3)c(=O)[nH]c2=O)s1	/	-1.8	/	/	/
O=C(CN1C(=O)COc2ccc(Cl)cc21)Nc1nccs1	/	-2.6	/	/	/
Cc1ccn(-c2ccc(NC(=O)c3cccs3)cc2)n1	/	54.8*	/	/	2.2
CCc1ccc(-c2cc3c(=O)n(CC(=O)N4CCCCCC4)nc(C)n3n2)cc1	/	8.6	/	/	-2.1
COc1ccc(CCC(=O)N2CCCC(Nc3ccccc3)C2)cc1OC (stereo unspecified)	/	-4.7	/	/	2.5
O=C(Nc1cccc(OC(=O)c2ccco2)c1)c1ccco1	5.0	22.1	1.9	1	1.7
CN(c1cccc(NC(=O)COc2ccc(Cl)cc2Cl)c1)S(C)(=O)=O	35.5	56.8*	69.2*	0.3	0.6

Screening results as filed in PubChem BioAssay.
